From ChEMBL document CHEMBL1154034, “Piperazinyl-glutamate-pyridines as potent orally bioavailable P2Y12 antagonists for inhibition of platelet aggregation” (Bioorg Med Chem Lett, 2009)

Tests used:
[1] = Volume of distribution at steady state in Sprague-Dawley rat at 2 mg/kg, iv and 5 mg/kg, po; assay type: ADME, organism-based; conditions: in vivo, read-out: Vdss
Procedure, shortened: (§1)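 Male Sprague–Dawley rats, n = 2–4. Dosed by iv infusion at 2 mg/kg and orally at 5 mg/kg.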

[2] = Drug concentration in rat bile at 2 mg/kg, iv after 4 hrs; assay type: ADME, organism-based; set-up: dose 2 mg/kg, route intravenous; conditions: read-out: Drug uptake
Procedure, shortened: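 Rats dosed at 2 mg/kg iv; bile collected over 4 h and the fraction of dose recovered determined.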

P2Y purinoceptor 12 [3] = biological target: T1, P2Y purinoceptor 12 (Homo sapiens, UniProt Q9H244); assay: Binding affinity to human recombinant P2Y12 receptor expressed in CHO cells; assay type: cell-based
T1 sequence (Q9H244 whole entry): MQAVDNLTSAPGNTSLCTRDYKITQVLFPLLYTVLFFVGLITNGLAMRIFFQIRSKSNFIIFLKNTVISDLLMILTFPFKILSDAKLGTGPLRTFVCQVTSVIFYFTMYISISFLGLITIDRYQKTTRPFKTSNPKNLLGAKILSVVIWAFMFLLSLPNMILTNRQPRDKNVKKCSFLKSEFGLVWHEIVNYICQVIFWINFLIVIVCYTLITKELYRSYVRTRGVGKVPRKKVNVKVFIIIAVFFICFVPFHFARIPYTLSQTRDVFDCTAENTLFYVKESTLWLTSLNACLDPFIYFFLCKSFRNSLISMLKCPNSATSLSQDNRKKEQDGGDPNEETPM

[4] = Solubility of the compound; assay type: physicochemical
[5] = system: Salmonella enterica subsp. enterica; assay: Toxicity in Salmonella Typhimurium by Ames test; assay type: organism-based; conditions: salmonella enterica subsp. enterica serovar typhimurium
[6] = Effective half life in Sprague-Dawley rat at 2 mg/kg, iv and 5 mg/kg, po; assay type: ADME, organism-based; conditions: in vivo; procedure, shortened: as §1
Rattus norvegicus = assay: Antithrombotic activity in po dosed rat arterial thrombosis model assessed as inhibition of ferric chloride-induced thrombus formation; assay type: functional, organism-based
P2Y purinoceptor 12 [7] = biological target: T1, P2Y purinoceptor 12; assay: Antagonist activity at human P2Y12 receptor assessed as inhibition of ADP-induced platelet-rich plasma aggregation by turbidimetric method; assay type: functional, cell-free
[8] = Clearance in Sprague-Dawley rat at 2 mg/kg, iv and 5 mg/kg, po; assay type: ADME, organism-based; conditions: in vivo; procedure, shortened: as §1

Vd [1]: 0.3 L/kg | dose excreted at 4 h [2]: 70% | Kb (P2Y purinoceptor 12 [3]): 8.5 nM | Ki (P2Y purinoceptor 12 [3]): 15 nM | solubility [4]: Soluble | half-life [6]: 42 min | Kb (P2Y purinoceptor 12 [7]): 300 nM | clearance [8]: 3 mL/min/kg
Compound: CCCCCOC(=O)N1CCN(C(=O)[C@H](CCC(=O)O)NC(=O)c2cc(N3CCC(COC)CC3)cc(-c3ccccc3)n2)CC1
Activity [5]: Non-toxic | Activity (Rattus norvegicus): Dose-dependent effect
